Bioassay records (PubChem BioAssay)
HMGR II inh: blocks class II HMG-CoA reductase of Enterococcus faecalis; purified E. faecalis HMGR, NADPH absorbance 340 nm kinetic; inhibition, % at 10 µM; 190,000 compounds, 0.41% hits; AID 1066;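 active means inhibition above a set limit, the median over all tested compounds plus 3 SD, cut at about 9.5% in these data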;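 further: enzyme runs in reverse so mevalonate oxidation gives rising NADPH absorbance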
PERK inhibitor: blocks human PERK kinase; Q9NZJ5; inhibition, % at 5.6 µM; 220,000 compounds, 0.17% hits; CHO PERK-DD fusion, SEAP luminescence translation reporter;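 active means inhibition above the mean inhibition of all tested compounds plus 3 SD, set separately per screening campaign, cut at about 2.9% in these data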;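 further: PERK kinase domain activated by AP20187 dimerizer at 100 nM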
ABCG2 block: human ABCG2 inhibition, ABCB1 as counter-screen; inhibition, % at 6.6 µM; IgMXP3 cells, JC-1 efflux, flow cytometry; 190,000 compounds, 0.1% hits;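 active means inhibition above 80%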
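System: two drug-resistant human cell lines, ABCG2 and ABCB1; controls: nicardipine high and DMSO low controls; times: 10 min exposure at 25 °C with rotation, no wash; detection: flow cytometry of retained JC-1 fluorescence; read-out basis: percent efflux inhibition, scaled nicardipine 100% to DMSO 0%; doses: one concentration, 6.6 µM final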
Rad51 HR inh: Rad51 (human) homologous recombination inhibition; 200,000 compounds, 0.085% hits; hRad51 DNA strand exchange, fluorescence dequenching; inhibition, % at 10 µM; Q06609;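 active means inhibition above 40% at the single screening dose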
Target sequence (Q06609 whole entry, looked up): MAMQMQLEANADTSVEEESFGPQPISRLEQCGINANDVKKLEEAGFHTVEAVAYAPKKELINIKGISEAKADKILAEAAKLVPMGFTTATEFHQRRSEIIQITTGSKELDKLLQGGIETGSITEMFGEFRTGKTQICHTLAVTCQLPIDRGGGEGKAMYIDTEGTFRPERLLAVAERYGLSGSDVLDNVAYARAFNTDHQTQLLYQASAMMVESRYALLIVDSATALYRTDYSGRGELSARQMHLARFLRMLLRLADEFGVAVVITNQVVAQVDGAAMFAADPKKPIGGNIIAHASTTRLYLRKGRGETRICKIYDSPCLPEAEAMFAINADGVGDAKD
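System: hRad51 filaments on single-stranded DNA; reagent: Fluorescein- and BHQ1-tagged 47-mer duplex; compound dosing: one concentration, 10 µM final; timing: filaments 15 min 37 °C, then compound 30 min; measured by: fluorescein emission 520 nm, excitation 485 nm; benchmarks: per-plate controls and blanks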
Furin inh: inhibitors of human furin; 220,000 compounds, 0.061% hits; P09958; purified furin, fluorogenic substrate cleavage; inhibition, % at 20 µM or 30 µM; in the data active means inhibition above about 25%
ABCB1 inh: blocks JC-1 efflux by human ABCB1 transporter | P08183 | CCRF-Adr cells, flow cytometry | inhibition, % at 6.6 µM | 190,000 compounds, 0.067% hits | AID 1326; in the data active means inhibition above about 40%;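 further: higher value means more JC-1 retained so stronger ABCB1 efflux block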
Large screens that a line does not name were inactive. Rows were chosen to be rich in hits. Some 0.77% of all compounds tested hit in one or more screens of this group.

O=C(Nc1ccc(N2CCCC2)c(Cl)c1)c1ccc2c(c1)OCCO2	HMGR II inh 9.6
Cc1nc2sc(-c3ccccc3)cc2c(=O)n1/N=C/N(C)C	none (no result: Rad51 HR inh)
CCSCc1nnc(SCC(=O)Nc2cccc(SC)c2)n1C	none
COc1cc(NC2c3ncccc3C(=O)N2Cc2ccco2)cc(OC)c1OC (stereo not given)	none
CCOC(=O)N/N=C(\CCC(=O)O)c1cccs1	PERK inhibitor 3.0 (no result: HMGR II inh, ABCG2 block, Rad51 HR inh, ABCB1 inh)
O=C1CC(=O)N(Cc2ccco2)C(=O)N1	none (no result: Rad51 HR inh)
Cc1cc(N)ccc1-n1c(C)ccc1C	none
C=CCn1c(Oc2ccccc2)nc2c1c(=O)n(C)c(=O)n2C	HMGR II inh 16.3
Clc1cccc(CN2CCC(Cc3ccccc3)CC2)c1	HMGR II inh 14
CC(C)Cn1c(S(=O)(=O)O)nc2ccccc21	PERK inhibitor 3.5 (no result: HMGR II inh, ABCG2 block, ABCB1 inh)
COc1ccc(C)cc1-n1nnnc1SCC(=O)c1ccc2c(c1)OCCO2	none
CC(C)(C)c1ccc(C(=O)Oc2ccccc2CCC(=O)O)cc1	PERK inhibitor 3.4 (no result: HMGR II inh, ABCG2 block, ABCB1 inh)
CC(C)(C)C(=O)Cn1nnc(-c2ccc(C(F)(F)F)cc2)n1	none (no result: HMGR II inh, ABCG2 block, ABCB1 inh)
CCN1N=C(c2cc(Cl)sc2Cl)CSC1=O	none
CCC(=O)n1nc(-c2ccco2)nc1N	none
COc1cccc(/C=N/NC(=O)C(=O)N2CCCC2)c1OC	PERK inhibitor 3.1 (no result: Rad51 HR inh)
Cc1nn(C(C)C(=O)NCc2cccs2)c(C)c1[N+](=O)[O-] (stereo not given)	none
CCCC(=O)Nc1cccc(Oc2nc(C)cc(C)c2C#N)c1	Furin inh 37.3
CCCc1ccc(OCc2ccccc2)c2c(=O)cc(C(=O)OCC)oc12	PERK inhibitor 3.1 (no result: HMGR II inh, ABCG2 block, ABCB1 inh)
O=C(O)c1cccc(-n2cccc2/C=C\[N+](=O)[O-])c1	none (no result: Rad51 HR inh)
O=C(Cc1cccs1)NC(c1ccccc1)c1ccccc1	none (no result: Rad51 HR inh)
CC(C)C(C)(C#N)NC(=O)CSc1nc(C2CCCCC2)n(-c2ccccc2)n1 (stereo not given)	none
O=C(Cc1n[nH]c(=O)c2ccccc12)NC(c1ccccc1)c1ccccc1	none (no result: HMGR II inh, ABCG2 block, ABCB1 inh)
CN1CCN(c2nc3ccccn3c(=O)c2/C=C(\C#N)S(=O)(=O)c2ccccc2)CC1	none (no result: HMGR II inh, ABCG2 block, ABCB1 inh)
O=C(O)C1CCN(C(=O)NC2CCCCC2)CC1	PERK inhibitor 2.9
COC(=O)C1=C(CSc2nc3c(cc2C#N)CN(C)CC3)OC(N)=C(C#N)C1c1ccc(F)cc1 (stereo not given)	HMGR II inh 14.0
CC(=O)N1CCc2[nH]c3ccccc3c2C1	PERK inhibitor 3.3
CCOc1cc(/C=N/NC(N)=O)cc(Br)c1OCC(=O)Nc1cccc2ccccc12	Rad51 HR inh 122
CC1CN(C(=O)Nc2cccc(Cl)c2)C2(CCCCCC2)O1 (stereo not given)	none
COc1ccc(NC(=O)CSc2nnc(-c3ccncc3)n2C)cc1	none
Nc1nc(SCc2ccccc2Cl)ns1	HMGR II inh 12.8
CCOC(=O)c1c(NC(=O)CSc2nnc(C)s2)sc2c1CCC(CC)C2 (stereo not given)	HMGR II inh 14
Cc1ccc2nc(NC3=NC(CC(=O)O)C(=O)N3)nc(C)c2c1 (stereo not given)	none
COC(=O)CCC(=O)OC1(C)C(=O)C2=CN(C3CC3)C(c3ccc(OC)cc3)=CC2=C(Br)C1=O (stereo not given)	Rad51 HR inh 52 (no result: HMGR II inh, PERK inhibitor, ABCG2 block, Furin inh, ABCB1 inh)
CC(C)=CC(=O)OCc1cc([N+](=O)[O-])cc2c1OCOC2	none
CC(=O)OC(c1nc2ccccc2c(=O)n1C1CC2(OC1=O)c1ccccc1N1C(=O)C(C)(C)N(O)C12)C(C)C (stereo not given)	none (no result: HMGR II inh, PERK inhibitor, ABCG2 block, ABCB1 inh)
NS(=O)(=O)c1ccc(CCNC(=O)CCCCCn2c(=S)[nH]c3ccc(Br)cc3c2=O)cc1	none
Cn1nc(CSc2ccccc2)c(C=O)c1Cl	none
O=C1CCCC(O)=C1C=Nc1cccc(C(F)(F)F)c1	Furin inh 25.9
COc1ccc(OC)c(Nc2nc(NCCCN(C)C)nc(N)c2[N+](=O)[O-])c1	Rad51 HR inh 41 (no result: HMGR II inh, ABCG2 block, ABCB1 inh)
CC(C)c1ccc(CNC(=O)C(=O)NCC2CCCO2)cc1 (stereo not given)	none
Cc1nnc(SCC(=O)Nc2ccc(Cl)cn2)s1	none (no result: ABCB1 inh)
O=C(CCn1c(=O)oc2ccccc21)NCc1cccs1	HMGR II inh 13
COCCCn1c(SCc2nnc(-c3ccc(OC)c(OC)c3)o2)nnc1-c1ccncc1	HMGR II inh 9.9
CCOC(=O)c1sc2ncc([N+](=O)[O-])cc2c1N	none (no result: HMGR II inh, ABCG2 block, ABCB1 inh)
CCN1C(=O)CC(N2CCOCC2)C1=O (stereo not given)	PERK inhibitor 3.0
CCC(Sc1ccccn1)C(=O)Nc1cccc([N+](=O)[O-])c1 (stereo not given)	HMGR II inh 14 (no result: Rad51 HR inh)
CN(C)c1cc(-c2ccc(Cl)cc2Cl)oc(=O)c1Cl	none (no result: HMGR II inh, ABCG2 block, ABCB1 inh)
COc1ccc(Cc2nc3c4c(ncn3n2)Oc2c(ccc3ccccc23)C4c2ccc(OC)c(OC)c2)cc1 (stereo not given)	none
CC(C)(C)[C@@H]1C=C(C(=O)N2CCN(Cc3ccccc3)CC2)O[C@H](OCc2ccc(CO)cc2)C1	none
COc1ccc2c(c1)c(=O)oc1cc(O)ccc12	PERK inhibitor 3.4
Cc1cccc(OCCCn2c(CO)nc3ccccc32)c1	none (no result: HMGR II inh, ABCG2 block, ABCB1 inh)
CCN(CC)CCOc1nc(C)nc2c1oc1ccccc12	HMGR II inh 14
Cc1ccc(C2/C(=C(\O)c3ccc4c(c3)OCCO4)C(=O)C(=O)N2CCCN(C)C)o1 (stereo not given)	Rad51 HR inh 94
Fc1ccccc1Nc1nc(Cl)nc(Cl)n1	HMGR II inh 11
O=C(Cc1ccccc1)NCCS(=O)c1ccc(Cl)cc1 (stereo not given)	none
O=C(Cn1ncc2ccccc21)N1CCN(c2cccc(C(F)(F)F)c2)CC1	HMGR II inh 18
COc1ccc(N2CCN(CCC(N)=O)CC2)cc1	Rad51 HR inh 108
O=C(c1ccc2ccccc2n1)N1CCN(c2ccccc2O)CC1	Rad51 HR inh 87
O=C(COC(=O)c1cccc(C(=O)OCC(=O)NCc2ccc(F)cc2)n1)NCc1ccc(F)cc1	none
CSCCC(NS(=O)(=O)/C=C/c1ccccc1)C(=O)O (stereo not given)	HMGR II inh 10
O=C(O)c1cccc(-n2cccc2/C=C/[N+](=O)[O-])c1	PERK inhibitor 3.2 (no result: HMGR II inh, ABCG2 block, Rad51 HR inh, ABCB1 inh)
Cc1cccc(C)c1NC(=O)CN1C(=O)NC(C)(CCc2ccccc2)C1=O (stereo not given)	HMGR II inh 13.3
CC(C)c1ccc(NC(=S)NNC(=O)C2CC2)cc1	none (no result: Rad51 HR inh)
CC1CCN(C(=O)C2c3ccccc3C(=O)N3CCc4ccccc4C23)CC1 (stereo not given)	none
CC1CN(c2ccc(NC(=O)c3ccco3)cc2C(=O)O)CC(C)O1 (stereo not given)	none (no result: HMGR II inh, ABCG2 block, ABCB1 inh)
Cc1nn(Cc2ccccc2Cl)c(C)c1C(=O)NCCN1C(=O)S/C(=C\c2ccccc2)C1=O	none
COc1cc(NC(=O)c2cccnc2SC)cc(OC)c1OC	HMGR II inh 13
Cc1c(O)ccc2c3c(c(=O)oc12)CCC(C)C3 (stereo not given)	none
